A short description of experiment [1]: Inhibition of anti-CD3/CD28 antibodies-stimulated BALB/c mouse CD4+ T cell activation assessed as frequency of CD4+/CD69+ T cells at 100 nM measured after 48 hrs by flow cytometric analysis (reference value: 14.9%). It counts as functional, CD4+ve Th. On the set-up: scale not given: the % may be the effect or the level left. A digest of the protocol:
(§1)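 Purified BALB/c splenic CD4+ T cells (negative selection) stimulated with anti-CD3 plus anti-CD28 in RPMI 1640/10% FBS with compound for 24 or 48 h. Cells Fc-blocked with anti-CD16/CD32, then stained with FITC-CD3, PE-CD25, APC-CD4 and BV421-CD69. Analyzed by flow cytometry. Data as mean ± SD; one-way ANOVA with Dunnett's test.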
In general terms: Flow cytometry measures light scatter and fluorescence of single cells or particles in a stream.

Experiment [2] addresses T1, Tyrosine-protein kinase ZAP-70 (Homo sapiens, UniProt P43403).
T1 sequence (P43403 whole entry): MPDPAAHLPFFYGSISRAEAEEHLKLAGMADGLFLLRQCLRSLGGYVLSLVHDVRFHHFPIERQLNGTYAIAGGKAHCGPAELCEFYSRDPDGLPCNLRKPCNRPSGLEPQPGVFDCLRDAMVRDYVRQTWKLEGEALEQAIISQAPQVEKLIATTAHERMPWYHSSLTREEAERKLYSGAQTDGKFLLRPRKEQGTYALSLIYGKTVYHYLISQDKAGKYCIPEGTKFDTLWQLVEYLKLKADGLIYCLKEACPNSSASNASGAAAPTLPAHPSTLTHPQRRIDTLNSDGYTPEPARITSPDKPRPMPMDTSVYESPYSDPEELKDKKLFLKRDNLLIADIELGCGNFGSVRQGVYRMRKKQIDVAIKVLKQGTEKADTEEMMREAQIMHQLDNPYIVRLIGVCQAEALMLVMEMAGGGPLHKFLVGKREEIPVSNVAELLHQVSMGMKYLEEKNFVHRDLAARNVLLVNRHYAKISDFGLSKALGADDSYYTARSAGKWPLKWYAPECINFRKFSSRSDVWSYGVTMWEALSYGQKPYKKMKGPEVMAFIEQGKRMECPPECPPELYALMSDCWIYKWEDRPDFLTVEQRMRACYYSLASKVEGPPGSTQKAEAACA
Description: Inhibition of N-terminal GST-fused human recombinant full length ZAP70 (1 to 619 residues) expressed in baculovirus-infected Sf21 cells using FAM-22 peptide as substrate preincubated with enzyme for 10 mins followed by substrate addition for 30 mins in presence of ATP by caliper mobility shift assay.

The target in experiment [3] is Tyrosine-protein kinase ABL1 (Homo sapiens, UniProt P00519). Description: Inhibition of ABL (unknown origin).
Chain of Tyrosine-protein kinase ABL1 (P00519 whole entry): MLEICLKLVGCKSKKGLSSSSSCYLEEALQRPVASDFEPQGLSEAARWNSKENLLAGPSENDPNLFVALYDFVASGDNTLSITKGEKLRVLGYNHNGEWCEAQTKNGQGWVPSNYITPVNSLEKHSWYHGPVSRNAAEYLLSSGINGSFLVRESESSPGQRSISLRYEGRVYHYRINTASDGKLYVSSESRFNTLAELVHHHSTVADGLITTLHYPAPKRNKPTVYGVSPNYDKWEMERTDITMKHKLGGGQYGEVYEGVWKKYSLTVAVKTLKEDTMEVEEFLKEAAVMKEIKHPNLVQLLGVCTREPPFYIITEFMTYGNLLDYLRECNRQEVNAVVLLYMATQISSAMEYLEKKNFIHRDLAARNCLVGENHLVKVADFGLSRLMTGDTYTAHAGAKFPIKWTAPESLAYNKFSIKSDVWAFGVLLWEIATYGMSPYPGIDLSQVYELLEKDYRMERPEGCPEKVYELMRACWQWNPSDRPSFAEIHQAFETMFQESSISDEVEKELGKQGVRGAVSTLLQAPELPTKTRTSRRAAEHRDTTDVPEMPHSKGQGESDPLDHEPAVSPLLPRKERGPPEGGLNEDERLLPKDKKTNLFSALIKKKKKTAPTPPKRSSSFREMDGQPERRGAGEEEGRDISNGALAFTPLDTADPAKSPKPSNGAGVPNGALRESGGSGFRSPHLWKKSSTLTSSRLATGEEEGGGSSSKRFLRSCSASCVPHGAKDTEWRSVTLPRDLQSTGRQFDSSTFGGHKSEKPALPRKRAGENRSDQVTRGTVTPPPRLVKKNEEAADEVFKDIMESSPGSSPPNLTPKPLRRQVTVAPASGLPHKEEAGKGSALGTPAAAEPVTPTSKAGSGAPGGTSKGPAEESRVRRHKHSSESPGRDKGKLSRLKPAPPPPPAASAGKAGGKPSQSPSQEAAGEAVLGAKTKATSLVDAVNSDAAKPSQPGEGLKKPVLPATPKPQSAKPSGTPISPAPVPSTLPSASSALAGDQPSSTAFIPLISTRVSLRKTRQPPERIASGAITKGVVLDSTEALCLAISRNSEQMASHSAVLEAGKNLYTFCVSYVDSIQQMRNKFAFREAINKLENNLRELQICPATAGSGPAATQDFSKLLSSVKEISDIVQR
In experiment [4] the target is Tyrosine-protein kinase HCK (Homo sapiens, UniProt P08631). Kind of experiment: Inhibition of HCK (unknown origin).
Chain of Tyrosine-protein kinase HCK (P08631 whole entry): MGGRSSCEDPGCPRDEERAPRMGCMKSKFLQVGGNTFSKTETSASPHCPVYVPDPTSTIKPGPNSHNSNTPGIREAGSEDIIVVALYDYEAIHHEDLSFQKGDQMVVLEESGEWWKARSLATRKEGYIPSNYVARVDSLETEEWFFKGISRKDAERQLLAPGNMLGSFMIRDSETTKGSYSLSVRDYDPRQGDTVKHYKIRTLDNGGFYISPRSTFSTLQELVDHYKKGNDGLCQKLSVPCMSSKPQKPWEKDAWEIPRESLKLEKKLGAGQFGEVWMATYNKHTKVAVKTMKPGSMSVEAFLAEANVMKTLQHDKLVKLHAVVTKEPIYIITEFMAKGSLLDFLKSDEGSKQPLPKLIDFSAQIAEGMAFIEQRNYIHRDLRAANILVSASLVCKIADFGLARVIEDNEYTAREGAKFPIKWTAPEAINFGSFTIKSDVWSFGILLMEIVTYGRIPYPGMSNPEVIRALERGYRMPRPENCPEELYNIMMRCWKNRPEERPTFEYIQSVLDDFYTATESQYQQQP
In experiment [5] the test system is CD4+ve Th. Description: Inhibition of anti-CD3/CD28 antibodies stimulated-IFN-gamma production in BALB/c mouse CD4+ T cells at 100 to 400 nM measured after 48 hrs by ELISA. It counts as functional, cell-based. The settings on record: dose 100-400 nM. A digest of the protocol:
(§2)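 Supernatants of BALB/c splenic CD4+ T cells, purified by immunomagnetic negative selection (>98% purity). Cells stimulated with anti-CD3 (5 µg/ml) plus anti-CD28 (2 µg/ml) in RPMI 1640 with 10% FBS and penicillin/streptomycin at 37 °C, 5% CO₂. Compound is given from DMSO stock diluted in medium at increasing concentrations for 48 h. Mouse IFN-γ or IL-4 measured by ELISA kit.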
For orientation: In an ELISA, binding on a coated surface is turned into a signal by an enzyme label.

The subject of experiment [6] is CD4+ve Th. Kind of experiment: Inhibition of anti-CD3/CD28 antibodies-stimulated BALB/c mouse CD4+ T cell proliferation measured after 48 hrs by [3H]thymidine incorporation based beta scintillation counting analysis. Particulars: dose 100-400 nM. It counts as functional, tissue-based. A digest of the protocol: (§3)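 Purified BALB/c splenic CD4+ T cells stimulated with anti-CD3 plus anti-CD28 in RPMI 1640/10% FBS with compound (DMSO stock diluted in medium). After 48 h, cultures pulsed with [³H]thymidine 0.5 µCi/well. Incorporated radioactivity counted by beta scintillation.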
A general note: Dividing cells build labelled thymidine or BrdU into new DNA.

Experiment [7] in a line: Inhibition of anti-CD3/CD28 antibodies-stimulated BALB/c mouse CD4+ T cell proliferation at 400 nM measured after 48 hrs by [3H]thymidine incorporation based beta scintillation counting analysis. It counts as functional. Particulars: CD4+ve Th. Put shortly:
as §3

A short description of experiment [8]: Inhibition of anti-CD3/CD28 antibodies-stimulated BALB/c mouse CD4+ T cell activation assessed as frequency of CD4+/CD69+ T cells at 200 nM measured after 24 hrs by flow cytometric analysis (reference value: 2.51%). It is filed as functional, CD4+ve Th. Details: scale not given: the % may be the effect or the level left. A digest of the protocol: as §1
Experiment [9] can be described thus: Inhibition of anti-CD3/CD28 antibodies-stimulated BALB/c mouse CD4+ T cell activation assessed as frequency of CD4+/CD69+ T cells at 100 nM measured after 24 hrs by flow cytometric analysis (reference value: 2.51%). It counts as functional, CD4+ve Th. On the set-up: scale not given: the % may be the effect or the level left. Put shortly:
as §1

Experiment [10] deals with T2, Tyrosine-protein kinase ITK/TSK (Homo sapiens, UniProt Q08881).
T2 sequence (Q08881 whole entry): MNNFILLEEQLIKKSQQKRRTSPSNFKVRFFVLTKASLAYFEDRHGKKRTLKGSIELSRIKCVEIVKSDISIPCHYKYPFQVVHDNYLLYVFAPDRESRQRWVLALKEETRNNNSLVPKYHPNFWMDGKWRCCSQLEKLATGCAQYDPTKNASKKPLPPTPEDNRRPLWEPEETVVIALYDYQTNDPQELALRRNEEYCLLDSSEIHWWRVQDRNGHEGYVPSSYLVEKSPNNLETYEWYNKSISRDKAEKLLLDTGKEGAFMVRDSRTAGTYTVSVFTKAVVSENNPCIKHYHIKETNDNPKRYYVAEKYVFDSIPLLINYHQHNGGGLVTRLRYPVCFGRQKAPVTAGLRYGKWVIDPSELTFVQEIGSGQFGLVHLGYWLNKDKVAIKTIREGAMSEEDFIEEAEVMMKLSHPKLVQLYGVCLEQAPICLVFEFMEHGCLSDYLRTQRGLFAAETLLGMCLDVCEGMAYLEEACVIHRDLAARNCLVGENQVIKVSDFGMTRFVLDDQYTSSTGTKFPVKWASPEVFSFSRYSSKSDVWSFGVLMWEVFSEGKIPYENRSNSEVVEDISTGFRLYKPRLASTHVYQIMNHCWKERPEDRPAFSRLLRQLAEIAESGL
Kind of experiment: Inhibition of ITK (unknown origin).

The nature of experiment [11]: Inhibition of anti-CD3/CD28 antibodies-stimulated BALB/c mouse CD4+ T cell activation assessed as frequency of CD4+/CD69+ T cells at 400 nM measured after 48 hrs by flow cytometric analysis (reference value: 14.9%). Details: scale not given: the % may be the effect or the level left. It counts as functional, CD4+ve Th. A digest of the protocol: as §1
For experiment [12], the system named is CD4+ve Th. Description: Inhibition of anti-CD3/CD28 antibodies stimulated-IL-4 production in BALB/c mouse CD4+ T cells at 100 to 400 nM measured after 48 hrs by ELISA. It is filed as functional, cell-based. The settings on record: dose 100-400 nM. A digest of the protocol: as §2
In experiment [13] the target is Tyrosine-protein kinase Lck (Homo sapiens, UniProt P06239). Kind of experiment: Inhibition of LCK (unknown origin).
Chain of Tyrosine-protein kinase Lck (P06239 whole entry): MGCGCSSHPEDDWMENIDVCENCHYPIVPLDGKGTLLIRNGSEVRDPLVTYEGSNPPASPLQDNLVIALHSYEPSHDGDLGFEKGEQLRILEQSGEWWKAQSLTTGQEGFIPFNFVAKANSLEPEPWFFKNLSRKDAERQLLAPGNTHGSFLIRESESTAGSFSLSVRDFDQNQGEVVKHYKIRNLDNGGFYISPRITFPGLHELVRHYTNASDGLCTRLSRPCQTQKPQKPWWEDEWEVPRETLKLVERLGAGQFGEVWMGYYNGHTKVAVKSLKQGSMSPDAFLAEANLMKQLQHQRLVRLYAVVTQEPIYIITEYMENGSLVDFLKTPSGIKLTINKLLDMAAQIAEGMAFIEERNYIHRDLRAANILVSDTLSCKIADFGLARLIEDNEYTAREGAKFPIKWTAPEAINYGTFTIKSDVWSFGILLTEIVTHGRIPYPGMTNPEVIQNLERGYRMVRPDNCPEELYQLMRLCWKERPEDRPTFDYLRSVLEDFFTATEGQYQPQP
Experiment [14] concerns the target Non-receptor tyrosine-protein kinase TYK2 (Homo sapiens, UniProt P29597). Kind of experiment: Inhibition of TYK2 (unknown origin).
Experiment [15] has as its target Tyrosine-protein kinase SYK (Homo sapiens, UniProt P43405). Kind of experiment: Inhibition of N-terminal GST-fused human recombinant full length SYK (1 to 635 residues) expressed in baculovirus-infected Sf21 cells using FAM-22 peptide as substrate preincubated with enzyme for 10 mins followed by substrate addition for 30 mins in presence of ATP by caliper mobility shift assay.

Experiment [16] has as its target Tyrosine-protein kinase JAK2 (Homo sapiens, UniProt O60674). Description: Inhibition of JAK2 (unknown origin).
A short description of experiment [17]: Inhibition of anti-CD3/CD28 antibodies-stimulated BALB/c mouse CD4+ T cell activation assessed as frequency of CD4+/CD69+ T cells at 400 nM measured after 24 hrs by flow cytometric analysis (reference value: 2.51%). It is filed as functional, CD4+ve Th. On the set-up: scale not given: the % may be the effect or the level left. Put shortly:
as §1

Experiment [18] deals with Tyrosine-protein kinase BTK (Homo sapiens, UniProt Q06187). Description: Inhibition of BTK (unknown origin).
Experiment [19] can be described thus: Inhibition of anti-CD3/CD28 antibodies-stimulated BALB/c mouse CD4+ T cell activation assessed as frequency of CD4+/CD69+ T cells at 200 nM measured after 48 hrs by flow cytometric analysis (reference value: 14.9%). It counts as functional, CD4+ve Th. On the set-up: scale not given: the % may be the effect or the level left. Put shortly: as §1
Experiment [20] concerns the target Proto-oncogene tyrosine-protein kinase Src (Homo sapiens, UniProt P12931). Kind of experiment: Inhibition of SRC (unknown origin).
The test system of experiment [21] is CD4+ve Th. Description: Inhibition of anti-CD3/CD28 antibodies-stimulated BALB/c mouse CD4+ T cell division measured after 72 hrs by CFSE-labeled flow cytometry. It is filed as functional, tissue-based. Particulars: dose 100-400 nM. A digest of the protocol: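 Purified BALB/c CD4+ T cells labeled with CFSE at 37 °C for 5 min and washed in RPMI 1640/20% FBS. Cells cultured with anti-CD3 ([…]) plus anti-CD28 ([…]) in RPMI 1640/10% FBS with compound for 72 h. Division read as CFSE dilution by flow cytometry.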

For experiment [22], the target named is T3, Tyrosine-protein kinase ZAP-70 (Homo sapiens) (UniProt P43403).
T3 sequence (whole entry): T1 sequence (P43403 whole entry)
Kind of experiment: Covalent binding affinity at C346 residue of N-terminal GST-fused human recombinant full length ZAP70 (1 to 619 residues) expressed in baculovirus-infected Sf21 cells at 55 nM preincubated for 5 mins followed by DTT challenge for 10 mins and measured after 18 hrs following trypsin digestion by mass spectrometry. Particulars: time 1095.0 min. Put shortly:
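Recombinant ZAP-70 at 75 nM final in assay buffer (0.01% Triton X-100, 50 mM HEPES, 5 mM MgCl₂, 1 mM MnCl₂). Compound added to 55 nM final and incubated 5 min at 28 °C. DTT then added to 2 mM final for 10 min at room temperature. Trypsin digestion at 37 °C for 18 h, stopped with TFA, C18 desalting. Modified sites mapped by nano-LC–MS/MS.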

Experiment [23] has as its target Tyrosine-protein kinase JAK1 (Homo sapiens, UniProt P23458). Kind of experiment: Inhibition of JAK1 (unknown origin).
The subject of experiment [24] is CD4+ve Th. Description: Inhibition of anti-CD3/CD28 antibodies-stimulated BALB/c mouse CD4+ T cell activation assessed as reduction in CD25 expression measured after 24 to 48 hrs by flow cytometric analysis. It is filed as functional, tissue-based. Particulars: time 24-48 hrs. Put shortly:
as §1

Activity calls are given as the source filed them. The calls are words filed in the database; no cut-off is given here.

Chain of Proto-oncogene tyrosine-protein kinase Src (P12931 2-536 limits assumed): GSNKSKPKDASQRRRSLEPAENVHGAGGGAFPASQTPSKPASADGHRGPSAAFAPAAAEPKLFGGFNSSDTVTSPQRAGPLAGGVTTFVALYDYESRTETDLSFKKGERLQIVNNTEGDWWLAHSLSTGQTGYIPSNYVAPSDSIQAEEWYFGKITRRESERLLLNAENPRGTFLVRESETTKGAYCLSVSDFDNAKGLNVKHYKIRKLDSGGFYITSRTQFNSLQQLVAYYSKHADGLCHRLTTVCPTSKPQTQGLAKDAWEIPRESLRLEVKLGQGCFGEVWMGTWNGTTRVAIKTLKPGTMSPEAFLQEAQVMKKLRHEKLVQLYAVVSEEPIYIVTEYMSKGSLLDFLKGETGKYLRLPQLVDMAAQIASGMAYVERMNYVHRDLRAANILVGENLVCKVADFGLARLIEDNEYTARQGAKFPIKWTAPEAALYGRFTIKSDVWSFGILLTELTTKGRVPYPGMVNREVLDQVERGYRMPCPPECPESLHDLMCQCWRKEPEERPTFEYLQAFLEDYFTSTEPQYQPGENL
Chain of Tyrosine-protein kinase JAK2 (O60674 whole entry): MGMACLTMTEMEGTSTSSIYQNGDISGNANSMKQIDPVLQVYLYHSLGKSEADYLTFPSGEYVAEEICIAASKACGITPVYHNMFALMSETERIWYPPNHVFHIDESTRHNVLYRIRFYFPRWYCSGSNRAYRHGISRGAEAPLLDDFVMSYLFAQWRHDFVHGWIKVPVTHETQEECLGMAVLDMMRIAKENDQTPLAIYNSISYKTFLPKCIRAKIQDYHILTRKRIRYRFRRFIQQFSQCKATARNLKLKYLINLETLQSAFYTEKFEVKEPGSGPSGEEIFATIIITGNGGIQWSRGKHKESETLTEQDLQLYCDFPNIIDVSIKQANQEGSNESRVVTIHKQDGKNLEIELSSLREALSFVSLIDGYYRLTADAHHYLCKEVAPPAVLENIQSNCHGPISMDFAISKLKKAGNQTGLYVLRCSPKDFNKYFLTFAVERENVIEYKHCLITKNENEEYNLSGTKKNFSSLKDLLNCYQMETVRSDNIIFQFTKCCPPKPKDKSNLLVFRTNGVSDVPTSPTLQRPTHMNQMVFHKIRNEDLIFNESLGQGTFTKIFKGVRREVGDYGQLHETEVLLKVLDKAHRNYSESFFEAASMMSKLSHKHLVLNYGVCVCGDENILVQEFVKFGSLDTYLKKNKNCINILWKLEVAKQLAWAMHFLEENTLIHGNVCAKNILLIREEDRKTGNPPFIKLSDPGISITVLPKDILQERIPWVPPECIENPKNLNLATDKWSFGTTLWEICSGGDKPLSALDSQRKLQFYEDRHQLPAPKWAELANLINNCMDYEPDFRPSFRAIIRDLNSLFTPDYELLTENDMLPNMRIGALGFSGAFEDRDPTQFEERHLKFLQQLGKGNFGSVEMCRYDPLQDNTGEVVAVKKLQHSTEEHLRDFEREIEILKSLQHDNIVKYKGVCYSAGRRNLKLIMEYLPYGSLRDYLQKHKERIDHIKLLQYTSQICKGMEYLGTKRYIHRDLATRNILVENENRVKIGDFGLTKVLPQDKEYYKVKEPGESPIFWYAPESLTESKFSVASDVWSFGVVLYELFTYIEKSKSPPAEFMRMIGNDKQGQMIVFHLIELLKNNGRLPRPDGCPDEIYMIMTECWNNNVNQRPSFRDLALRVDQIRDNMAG
Chain of Tyrosine-protein kinase JAK1 (P23458 whole entry): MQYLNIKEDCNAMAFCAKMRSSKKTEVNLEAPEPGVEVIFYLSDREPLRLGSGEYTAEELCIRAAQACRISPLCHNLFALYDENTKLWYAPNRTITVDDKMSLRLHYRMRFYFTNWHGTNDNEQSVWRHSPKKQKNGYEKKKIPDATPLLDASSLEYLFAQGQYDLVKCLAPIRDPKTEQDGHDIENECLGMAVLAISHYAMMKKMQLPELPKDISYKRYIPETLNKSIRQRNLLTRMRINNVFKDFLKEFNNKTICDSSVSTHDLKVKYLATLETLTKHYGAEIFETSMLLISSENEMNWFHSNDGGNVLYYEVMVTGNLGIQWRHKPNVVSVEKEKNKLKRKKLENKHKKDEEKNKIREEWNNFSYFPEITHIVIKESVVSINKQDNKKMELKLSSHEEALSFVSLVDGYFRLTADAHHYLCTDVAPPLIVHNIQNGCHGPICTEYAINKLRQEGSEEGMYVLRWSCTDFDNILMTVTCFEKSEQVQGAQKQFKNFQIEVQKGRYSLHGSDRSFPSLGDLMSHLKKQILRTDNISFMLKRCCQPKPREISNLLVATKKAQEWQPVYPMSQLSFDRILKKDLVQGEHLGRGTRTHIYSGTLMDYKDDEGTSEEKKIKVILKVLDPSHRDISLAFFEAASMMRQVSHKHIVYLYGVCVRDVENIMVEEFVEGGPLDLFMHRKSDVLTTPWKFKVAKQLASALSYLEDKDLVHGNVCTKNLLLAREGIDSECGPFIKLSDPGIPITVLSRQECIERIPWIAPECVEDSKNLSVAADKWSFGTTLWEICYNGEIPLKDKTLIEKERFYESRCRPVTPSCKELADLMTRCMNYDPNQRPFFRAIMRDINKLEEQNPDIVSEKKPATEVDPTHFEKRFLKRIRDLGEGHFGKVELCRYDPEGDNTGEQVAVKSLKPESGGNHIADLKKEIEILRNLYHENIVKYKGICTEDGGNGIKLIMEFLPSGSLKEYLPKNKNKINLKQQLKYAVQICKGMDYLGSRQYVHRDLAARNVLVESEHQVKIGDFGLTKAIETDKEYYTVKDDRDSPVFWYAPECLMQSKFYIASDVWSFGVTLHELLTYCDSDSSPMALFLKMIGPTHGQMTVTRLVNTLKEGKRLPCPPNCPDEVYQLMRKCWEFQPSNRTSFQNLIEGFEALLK

What is called IC50 is the midpoint of a concentration-inhibition curve. As usually defined, the inhibition is the relative decrease from the control value, in per cent. In the case of `COc1cc(Nc2nc(NCc3cccc(NC(=O)CCl)c3)n3ccnc3c2C(N)=O)cc(OC)c1`, the Activity came to 9.83% in experiment [1]; 0.932% in experiment [8]; 1.55% in experiment [9]; 3.64% in [11]; 0.925% in experiment [17]; 4.47% in experiment [19]. The half-maximal inhibitory concentration (IC50) in experiment [2] was 0.055 µM; in experiment [3], > 1 µM; in [4] it was > 1 µM; in [10] it was > 1 µM; in experiment [13] it was > 1 µM; in [14] it was > 1 µM. The IC50 in [15], in [16], in experiment [18], in [20] and in experiment [23] was > 1 µM throughout. In addition, the inhibition entry in the experiment on CD4+ve Th [5], in the experiment on CD4+ve Th [12] and in the experiment with CD4+ve Th [24] was “Active” in each case. In addition, the inhibition entry with CD4+ve Th [6] and in the experiment with CD4+ve Th [21] was “Dose-Dependent Effect” throughout. In addition, the inhibition at 0.4 µM in experiment [7] was 100%. Moreover, the outcome in experiment [22] was Active.

These data come from ChEMBL document CHEMBL4819075, “Discovery of a potent, selective, and covalent ZAP-70 kinase inhibitor” (Eur J Med Chem, 2021).
